Screening results: PubChem BioAssay, The Scripps Research Institute Molecular Screening Center
M4 PAM: CHRM4 positive allosteric modulation | CHO-K1 hM4/Gqi5, Fluo-8 calcium fluorescence, ACh EC20; 0% = ACh EC20, 100% = maximal ACh | P08173 | AID 624126 | activation, % at 3 µM | hit rate 0.4% among 360,000;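 active means activation above its plate's cutoff, the mean activation of sample wells plus 3 SD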
Target sequence (P08173 whole entry, looked up): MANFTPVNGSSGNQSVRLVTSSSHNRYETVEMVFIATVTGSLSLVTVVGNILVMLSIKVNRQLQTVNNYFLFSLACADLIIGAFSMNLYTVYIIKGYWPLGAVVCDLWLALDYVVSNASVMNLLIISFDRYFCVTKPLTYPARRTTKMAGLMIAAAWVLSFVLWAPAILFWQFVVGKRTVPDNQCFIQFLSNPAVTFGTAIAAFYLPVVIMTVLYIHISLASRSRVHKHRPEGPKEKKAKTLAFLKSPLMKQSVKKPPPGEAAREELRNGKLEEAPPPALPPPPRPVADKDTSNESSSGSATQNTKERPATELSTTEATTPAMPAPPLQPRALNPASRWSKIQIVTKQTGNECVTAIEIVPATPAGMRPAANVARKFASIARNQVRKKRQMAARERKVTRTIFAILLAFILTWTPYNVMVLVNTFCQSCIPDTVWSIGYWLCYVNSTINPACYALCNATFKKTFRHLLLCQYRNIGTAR
M4 antag: antagonists of human muscarinic M4 receptor (CHRM4). P08173. CHO-hM4 cells, ACh EC80, Fluo-8 calcium fluorescence. inhibition, % at 3 µM. hit rate 0.73% among 360,000. AID 624125;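 active means inhibition above its plate's cutoff, the mean inhibition of sample wells plus 3 SD, cut at about 27% in these data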
CHRM4 agonist: CHRM4 agonism in calcium assay. hit rate 0.14% among 360,000. P08173. activation, % at 3 µM. CHO-K1 hM4/Gqi5, Fluo-8 calcium fluorescence; vehicle 0%, full acetylcholine response 100%. AID 624127;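 active means activation above the run mean over all test wells plus 3 SD, cut at about 32% in these data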;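 further: peak over basal fluorescence ratio per well then scaled between controls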
CHRM5 agonist: agonists of human muscarinic M5 receptor (CHRM5). hit rate 0.19% among 360,000. P08912. activation, % at 3 µM. CHO-K1 hM5 cells, Fluo-8 calcium fluorescence; 0% DMSO wells, 100% maximal acetylcholine response;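 active means activation above the run's mean over test compounds plus 3 SD, cut at about 23% in these data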;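 further: signal is peak over basal fluorescence ratio across the kinetic read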
M5 antag: CHRM5 antagonism in calcium assay. CHO-hM5 cells, Fluo-8 calcium fluorescence, ACh EC80. inhibition, % at 3 µM. hit rate 0.59% among 360,000. AID 624040;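 active means inhibition above a per-plate cutoff, the mean of that plate's test compounds plus 3 SD, cut at about 27% in these data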
M5 PAM: positive allosteric modulators of human muscarinic M5 receptor | P08912 | CHO-K1 hM5, Fluo-8 calcium, ACh EC20 PAM; 0% = ACh EC20, 100% = ACh EC100 | activation, % at 3 µM | hit rate 0.3% among 360,000;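 active means activation above the run cutoff, the mean activation of all test compounds plus 3 SD, cut at about 18% in these data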
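system = human M5 receptor in CHO-K1 cells | compound = one concentration, 3 µM final (nominal) | schedule = Post-acetylcholine fluorescence recording 140 s | signal = Fluo-8 calcium dye fluorescence, kinetic read | benchmarks = low control EC20 acetylcholine (0%), high control EC100 acetylcholine (100%) | repeats = singlicate, one well per test compound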
Each line names hits and unclear results; the compound was inactive in the other large screens; ! = a repeat was not active. The list is not random: actives were taken first. Their share in the collection is about 1.9%.

O=C(O)c1ccc(CNCc2cccc(Cl)c2Cl)cc1	M4 PAM 28
CC(=O)CC(=O)Nc1ccn(-c2ccccc2)n1	M5 PAM 20
Cc1cc(SCC(=O)O)nc2ccccc12	M5 PAM 18.3!
O=C(O)c1cccc(Cn2c(Cl)c(/C=N/NC(=O)c3cc4ccccc4cc3O)sc2=O)c1	none
CC(C)C[C@H]1CN=C(N(C)C)N1CCc1cccc(F)c1	none
Cc1ccc(C2(C)NC(=O)N(CC(=O)N(C)CC(=O)Nc3cccc4ccccc34)C2=O)cc1 (stereo unspecified)	none
Cc1ccc(N/C(N)=N/c2nc(C)cc(C)n2)cc1	none
O=C(Nc1cccc(C(=O)O)c1)/C(=C\c1ccc2c(c1)OCO2)NC(=O)c1ccccc1Br	none
CN(CC(=O)Nc1ccc(C#N)cc1)Cc1ccc(Cl)c(Cl)c1	M4 antag 43.0
COc1ccc(-c2cnc(C(N)=O)c(=O)[nH]2)cc1	none
COc1ccc(C2CC3(CC(C)(C)NC(SC)=N3)Oc3cc(O)cc(C)c32)cc1 (stereo unspecified)	CHRM4 agonist 49
O=C(NCc1ccccc1F)C1CCCN1C(=O)Nc1ccc(Cl)cc1 (stereo unspecified)	none
CC(=O)Nc1ccccc1NC(=O)C/C(C)=N/NC(=O)c1ccc([N+](=O)[O-])c(Cl)c1	M4 PAM 23.7
CCN(c1ccc(C)cc1)S(=O)(=O)c1nnc(NC(=O)c2ccco2)s1	M4 PAM 20
COc1ccc(C(O)c2ncc(-c3ccccc3OC)[nH]2)cc1F (stereo unspecified)	none
COCCCOc1ccnc(CS(=O)c2nc3ccccc3[nH]2)c1C (stereo unspecified)	none
Nc1c(C(=O)CSc2ncccn2)c(=O)[nH]c(=O)n1C1CC1	none
CC1CC(C)CN(C(=O)c2cc(-c3ccncc3)nc3ccccc23)C1 (stereo unspecified)	none
Cc1ccccc1C(=O)N1CCN(c2ccc(NC(=O)CSc3ccc(Cl)cc3)cc2)CC1	M4 antag 27
COc1ccc(-c2nc3ccc(C)cn3c2CC2CCCCC2)cc1OC	none
S=C1NC[C@H](Cc2ccccc2)N1CCCCC1CCCCC1	none
COC(=O)Nc1nncs1	none
Cc1ccc(C(=O)NCCc2nnc3ccc(SCC(=O)Nc4ccccc4F)nn23)cc1	none
COc1ccc(Br)cc1/C(C)=N/NC1=NCCN1	CHRM5 agonist 46.7, M5 antag 29.6
CCOC(=O)CC1=Nc2ccccc2NC(=O)C1	M4 antag 26.7
S=C1NC[C@H](Cc2ccccc2)N1CC1CCN(CCCC2CCCC2)CC1	M4 antag 42.4
COc1ccc(S(N)(=O)=O)cc1C(N)=O	none
CCn1cc(C(=O)N2CCCC(C(=O)c3cccc(C(F)(F)F)c3)C2)cn1 (stereo unspecified)	none
O=C(Nc1ccc(F)c(Cl)c1)Nc1csc2ccccc12	M5 antag 34.3
Cc1noc(C)c1C(=O)OCC(=O)Nc1ccc(N2CCOCC2)cc1	M4 PAM 20
Cc1cccc(CNC(=O)CCc2nnc(C3CCCCC3)o2)c1	none
CN1C[C@H]2CON(C)[C@H]2C[C@H]1c1cccc(N2CCOCC2)c1	none
CCN(CC)S(=O)(=O)c1ccc(C(=O)NCC(c2cccs2)N2CCOCC2)cc1 (stereo unspecified)	M4 antag 39
COCCNC(=O)C1(C)CCN(Cc2ccc3ccccc3c2Br)C1 (stereo unspecified)	none
Cc1csc(NC(=O)C(CC(C)C)NS(=O)(=O)c2ccc3c(c2)oc(=O)n3C)n1 (stereo unspecified)	M4 antag 34
O=C(c1ccco1)N1CCN(C2CN(C3CCCCC3)S(=O)(=O)C2)CC1 (stereo unspecified)	none
O=C(/C(=C\c1ccccc1)c1nc2ccccc2[nH]1)c1ccc(Cl)cc1	none
CC(=O)C1=C(O)C(=O)N(c2ccc(C(=O)O)cc2)C1c1ccc([N+](=O)[O-])cc1 (stereo unspecified)	none
CCCCNS(=O)(=O)c1ccc(NC(=O)Cc2ccccc2[N+](=O)[O-])cc1	none
COc1ccc(Nc2c(C3CC3)nc3nc(C)cc(C)n23)cc1	M4 PAM 28
CNC(=O)CSc1nnc(-c2cccc(S(=O)(=O)N3CCOCC3)c2)n1-c1ccc(F)cc1	none
CCCCNC(=O)c1ccc2c(c1)C(=O)N(Cc1ccncc1)C2=O	none
CCOC(=O)c1ccc(N)cc1	none
O=C(O)c1ccc2c(c1)S(=O)(=O)c1cc(Cl)ccc1C2=O	none
COc1ccccc1CCn1cnc(Cc2ccccc2)c1C(C)C	M4 antag 33
CCN(CC)c1ccc(-c2sc(Nc3ccccc3)n[n+]2-c2ccc(F)cc2)cc1	none
Cc1c(Cl)cccc1NC(=O)CNC(=O)c1ccc2c(c1)OCCO2	M4 PAM 21.8
CCCCn1nnnc1C(c1cccs1)N1CCN(C/C=C/c2ccccc2)CC1 (stereo unspecified)	none
CC(=O)NCCNC(=O)C1(C)Cc2c(-c3ccc(NC(C)=O)cc3)ccnc2O1 (stereo unspecified)	none
CC(C)(C)C1(C)OC(=O)C(=Cc2ccc(OCC(=O)Nc3ccccc3)cc2)C(=O)O1 (stereo unspecified)	M4 PAM 30
CC(C)C[C@H]1CNC(=S)N1CC1CCN(CCCC2CCCC2)CC1	M4 antag 33.5
CC(C)CCN1CCN(Cc2cccc(-n3cccn3)c2)CC1CCO (stereo unspecified)	none
Cc1ccccc1C(OCCN(C)C)c1ccccc1 (stereo unspecified)	M4 antag 62, M5 antag 92
COCCOc1nc2ccccc2nc1C	M5 PAM 30
Cc1cc(NC(=O)CN(C)S(=O)(=O)c2cnc[nH]2)ccc1Br	none
O=C(CSc1nnnn1-c1ccccc1)NCc1cccs1	M5 PAM 19.9
Cc1ccc(Cl)cc1N1C(=O)CC(Sc2ccccc2N)C1=O (stereo unspecified)	none
CCOc1cc(Br)c(CN2C(=O)NC3(CCCCCC3)C2=O)cc1OCC	none
COc1ccc(CN([C@H](CO)CC(C)C)S(=O)(=O)N(Cc2ccccc2)[C@H](CO)CC(C)C)cc1	M4 antag 41
